Source: ChEMBL document CHEMBL4373711, “Development of 3,5-Dinitrophenyl-Containing 1,2,4-Triazoles and Their Trifluoromethyl Analogues as Highly Efficient Antitubercular Agents Inhibiting Decaprenylphosphoryl-β-d-ribofuranose 2'-Oxidase” (J Med Chem, 2019)
Calls of active or inactive are those of the source. The rule behind the calls is not given here.

Assays:
[1] = Genotoxicity in Salmonella typhimurium TA100 at 30 uM in absence of rat liver S9 fraction by Ames test; type: toxicity; conditions: salmonella enterica subsp. enterica serovar typhimurium, s9, 30 µM
[2] = biological target: T1, Decaprenylphosphoryl-beta-D-ribose oxidase (Mycobacterium tuberculosis (strain ATCC 25618 / H37Rv)) (UniProt P9WJF1); assay: Inhibition of DprE1 in Mycobacterium tuberculosis H37Rv assessed as accumulation of trehalose dimycolates at 10 times MIC measured after 24 hrs in presence of [14C]-acetate by TLC-based autoradiography
T1 sequence (whole entry): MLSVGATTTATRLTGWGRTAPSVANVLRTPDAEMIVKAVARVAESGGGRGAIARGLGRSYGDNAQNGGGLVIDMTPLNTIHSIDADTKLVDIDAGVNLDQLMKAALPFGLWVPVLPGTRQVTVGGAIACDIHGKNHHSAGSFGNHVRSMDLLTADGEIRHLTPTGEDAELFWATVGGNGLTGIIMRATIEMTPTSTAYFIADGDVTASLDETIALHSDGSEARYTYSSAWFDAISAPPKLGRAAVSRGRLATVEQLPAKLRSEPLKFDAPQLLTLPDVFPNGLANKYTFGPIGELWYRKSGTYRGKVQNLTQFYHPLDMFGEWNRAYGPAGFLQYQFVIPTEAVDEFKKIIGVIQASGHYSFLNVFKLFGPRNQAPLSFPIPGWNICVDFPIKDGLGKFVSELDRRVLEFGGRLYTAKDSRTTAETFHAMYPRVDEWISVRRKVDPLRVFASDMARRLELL
How it was run: (§1)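 M. tuberculosis H37Rv cultures were exposed to compound at final 10× or 100× MIC, or to DMSO, together with [14C]-acetate at 1 µCi/ml final. After 24 h, lipids were extracted in CHCl3/CH3OH (2:1) for 2 h at 65 °C and given two Folch washes. Extracts were run on TLC in CHCl3/CH3OH/H2O (20:4:0.5), then autoradiographed for 7 days at -80 °C.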

[3] = biological target: T2, Decaprenylphosphoryl-beta-D-ribose oxidase (Mycobacterium smegmatis (strain ATCC 700084 / mc(2)155)) (UniProt A0R607); assay: Inhibition of DprE1 in Mycolicibacterium smegmatis MC2 155 lysate assessed as reduction in epimerization of P[14C]RPP to DP[14C]A at 70 uM measured after 1.5 hrs in presence of NADH by TLC-based autoradiography; type: subcellular
T2 sequence (whole entry): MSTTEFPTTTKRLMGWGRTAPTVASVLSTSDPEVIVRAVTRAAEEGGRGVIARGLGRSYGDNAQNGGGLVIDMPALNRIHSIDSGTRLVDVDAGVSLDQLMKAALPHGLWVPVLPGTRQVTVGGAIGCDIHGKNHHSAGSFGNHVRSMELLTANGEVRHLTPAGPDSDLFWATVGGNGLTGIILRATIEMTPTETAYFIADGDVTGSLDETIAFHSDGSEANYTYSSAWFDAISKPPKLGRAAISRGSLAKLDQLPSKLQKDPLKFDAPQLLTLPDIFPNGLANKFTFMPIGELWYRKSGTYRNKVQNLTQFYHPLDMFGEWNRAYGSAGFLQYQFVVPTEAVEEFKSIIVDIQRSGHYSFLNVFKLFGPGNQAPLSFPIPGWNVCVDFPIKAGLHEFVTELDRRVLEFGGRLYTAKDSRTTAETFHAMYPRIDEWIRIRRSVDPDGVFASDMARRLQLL
How it was run: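 Cell-free DPA synthesis used a membrane/cell-envelope fraction (430 µg), spun at 100 000 × g, from sonicated M. smegmatis mc2155. The fraction was incubated 1.5 h with 15,000 dpm P[14C]RPP and NADH. BTZ was used at 70 µM and test compounds at 700 µM final, both added from DMSO stocks. Lipids were extracted, 25% was resolved by TLC, and autoradiography ran 8 days at -80 °C.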

[4] = biological target: T1, Decaprenylphosphoryl-beta-D-ribose oxidase (Mycobacterium tuberculosis (strain ATCC 25618 / H37Rv)); assay: Inhibition of DprE1 in Mycobacterium tuberculosis H37Rv assessed as accumulation of trehalose monomycolates at 10 times MIC measured after 24 hrs in presence of [14C]-acetate by TLC-based autoradiography; how it was run: as §1
[5] = Genotoxicity in Salmonella typhimurium TA98 at 30 uM in absence of rat liver S9 fraction by Ames test; type: toxicity; conditions: salmonella enterica subsp. enterica serovar typhimurium, s9, 30 µM

## [N-]=[N+]=[N-].[Na+] [SODIUM AZIDE]
[1]
  Activity: Toxic

## C[C@H]1COC2(CCN(c3nc(=O)c4cc(C(F)(F)F)cc([N+](=O)[O-])c4s3)CC2)O1
[2]
  inhibition: Active
[3]
  inhibition: Active
[4]
  inhibition: Active

## O=[N+]([O-])c1ccc2c(c1)Cc1ccccc1-2 [2-NITROFLUORENE]
[5]
  Activity: Toxic
